Assay outcomes (PubChem)
LEDGF integ inh = blockers of LEDGF/p75-dependent integrase strand transfer – biochemical, TR-FRET, high throughput, primary screen; inhibition, % at 3.7 µM; AID 743269, 2014; hit rate 0.64% among 370,000; HIV-1 integrase (with human LEDGF/p75); TR-FRET IN-LEDGF/p75 DNA integration, Eu/Cy5;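 active = inhibition above the screen-wide mean plus 3 SD, cut at about 13% in these data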;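 note: signal is the Cy5 over europium emission ratio at 671 and 618 nm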
RBBP9 inhibitor = human RBBP9 inhibitors, primary screen, biochemical, fluorescence polarization, FP-Rh probe, HTS; Serine hydrolase RBBP9 (Homo sapiens), O75884; recombinant RBBP9; inhibition, % at 7.94 µM; hit rate 0.2% among 220,000; AID 1515, 2009;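 active = inhibition above the campaign mean of all tested compounds plus 3 SD, cut at about 14% in these data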
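Measured by – fluorescence polarization · Test system – RBBP9 protein · Input – 2.5 µM RBBP9 dispensing solution, before mixing · Measure – percent inhibition from mP, scaled between DMSO and no-protein wells · Benchmarks – DMSO-treated enzyme wells and wells lacking RBBP9 · Times – preincubation 30 min plus labeling 45 min at 25 °C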
ABHD5 PLIN5 PPI = ABHD5-PLIN5 interaction inhibitors, primary screen, cell lysate, split luciferase complementation, luminescence; hit rate 0.78% among 360,000; inhibition, % at 4 µM; Split G. princeps luciferase complementation, 4 h;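 active = inhibition above the mean inhibition across every tested compound plus 3 SD, cut at about 22% in these data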
Target sequence (Q00G26 whole entry, looked up): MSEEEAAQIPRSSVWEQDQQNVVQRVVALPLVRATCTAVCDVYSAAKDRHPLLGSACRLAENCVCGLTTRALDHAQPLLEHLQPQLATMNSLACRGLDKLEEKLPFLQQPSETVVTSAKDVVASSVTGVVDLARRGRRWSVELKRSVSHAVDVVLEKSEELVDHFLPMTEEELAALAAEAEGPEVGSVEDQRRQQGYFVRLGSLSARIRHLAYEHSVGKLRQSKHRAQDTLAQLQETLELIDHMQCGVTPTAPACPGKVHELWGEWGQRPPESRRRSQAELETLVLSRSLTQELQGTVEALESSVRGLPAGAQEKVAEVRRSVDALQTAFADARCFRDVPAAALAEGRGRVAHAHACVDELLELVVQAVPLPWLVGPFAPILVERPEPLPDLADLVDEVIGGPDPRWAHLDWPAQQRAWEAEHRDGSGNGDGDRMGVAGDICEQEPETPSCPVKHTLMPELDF
Target sequence (Q8WTS1 whole entry, looked up): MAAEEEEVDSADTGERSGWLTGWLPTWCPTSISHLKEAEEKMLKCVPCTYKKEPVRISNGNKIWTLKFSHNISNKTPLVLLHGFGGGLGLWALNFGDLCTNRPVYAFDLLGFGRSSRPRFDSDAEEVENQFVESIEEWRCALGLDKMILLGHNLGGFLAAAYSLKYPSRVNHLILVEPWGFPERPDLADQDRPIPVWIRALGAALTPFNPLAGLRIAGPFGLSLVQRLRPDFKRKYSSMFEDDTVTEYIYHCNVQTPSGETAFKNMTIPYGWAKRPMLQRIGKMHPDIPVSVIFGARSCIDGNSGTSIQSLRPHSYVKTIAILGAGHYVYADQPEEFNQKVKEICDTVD
MBD2 DNA inh = inhibitors of MBD2 binding to methylated DNA, primary screen, biochemical, TR-FRET, DNA-binding domain, human | MBD2 binding to methylated oligonucleotide | hit rate 0.31% among 370,000 | Methyl-CpG-binding domain protein 2 (Homo sapiens), Q9UBB5 | inhibition, % at 4.4 µM; in the data active = inhibition above about 13%
UHRF1 MBD2 ctr = UHRF1 methylated DNA binding inhibitors, primary screen, counter-screen for MBD2 inhibitor project, biochemical, TR-FRET, human UHRF1, single concentration. UHRF1 binding to methylated oligo. hit rate 0.75% among 370,000. inhibition, % at 4.4 µM. AID 687016, 2013; in the data active = inhibition above about 21%;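 note: UHRF1 SRA domain binding a hemimethylated CpG hairpin DNA probe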
PRMT1 inh = PRMT1 methyltransferase inhibitors, primary screen, biochemical, fluorescence polarization. Protein arginine N-methyltransferase 1 (Homo sapiens), Q99873. recombinant PRMT1, activity-based probe fluorescence polarization. inhibition, % at 2.79 µM. hit rate 1.3% among 370,000. AID 652257, 2013;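 active = inhibition above about 21% made by adding two undisclosed values, limit read from the data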
IN multimer act = HIV-1 IN multimer formation enhancers, counter-screen for LEDGF/p75 integration inhibitor project, biochemical, TR-FRET. TR-FRET HIV-1 integrase multimerization. activation, % at 7.7 µM. hit rate 17% among 2,000. shares compounds with LEDGF integ inh. AID 1053131, 2014; in the data active = activation above about 8.9%
TRFRET interf = TR-FRET optical interference artefacts, confirmation, artefact control for LEDGF/p75-dependent integration inhibitor project, biochemical, HIV-1 IN multimerization. 2,000 tested, under 10 active. inhibition, % at 7.7 µM. AID 1053135, 2014. TR-FRET optical interference counterscreen. shares compounds with LEDGF integ inh;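 active = inhibition above the mean over all tested compounds plus 3 SD, which no compound reached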
LEDGF integ conf = inhibitors of HIV-1 IN-LEDGF/p75 DNA integration, confirmation, biochemical, TR-FRET; shares compounds with LEDGF integ inh; TR-FRET LEDGF/p75-dependent HIV-1 integration; inhibition, % at 3.7 µM; hit rate 36% among 2,000; AID 1053136, 2014; in the data active = inhibition above about 14%
Numbers stand for hits; - = inactive; . = no result given. The list is not random: actives were taken first. Their share in the collection is about 3.1%.

SMILES	LEDGF integ inh	RBBP9 inhibitor	ABHD5 PLIN5 PPI	MBD2 DNA inh	UHRF1 MBD2 ctr	PRMT1 inh	IN multimer act	TRFRET interf	LEDGF integ conf
CN(C(=O)[C@@H]1CC=C[C@@H]2CCN(C3CCCCC3)C(=O)[C@@H]21)c1ccccc1	-	.	.	-	-	-	.	.	.
COc1ccc(-c2cc(C(=O)Nc3cccc(O)c3)no2)cc1	38.2	.	-	-	-	-	-	-	-
C[C@@H]1ON(C)[C@H]2C[C@H]3c4cc(N5CCN(C)CC5)ccc4CCN3C[C@@H]12	-	.	.	-	-	-	.	.	.
N=C1/C(=C\c2coc3ccccc3c2=O)C(=O)N=C2SC(c3ccncc3)=NN12	25.4	-	-	-	-	-	-	-	61.6
COC(=O)CSc1ncnc2c(C)csc12	45	-	-	-	-	-	-	-	-
c1cc(-c2nnc3n2N=C(c2ccc4c(c2)OCO4)CS3)ccn1	-	.	.	-	-	-	.	.	.
Cc1cc(=O)[nH]c(SCC(=O)NCc2ccco2)n1	20	-	-	-	-	-	-	-	21
Cc1nnc(N2C(=O)C(O)=C(C(=O)c3ccco3)C2c2ccc(C(C)(C)C)cc2)s1 (stereo not drawn)	-	-	-	-	-	-	.	.	.
Oc1cccc(/C=N/N=C/c2cccc(O)c2O)c1O	27	.	-	-	-	-	-	-	73
O=C(O)CCCC[C@@H]1SC[C@@H]2NC(=O)N[C@@H]21	93	.	-	-	-	-	-	-	96
Cc1ccc(S(=O)(=O)N2CCN(C(=O)CC(C)n3cncn3)CC2)cc1 (stereo not drawn)	-	.	-	-	-	-	.	.	.
Nc1cc(Cl)ccc1Oc1ccccc1	36	-	-	-	-	-	-	-	-
CCc1nnc(N/N=C/c2ccccc2Cl)n1N	45.8	-	-	-	-	-	-	-	-
c1ccn2c(c1)nc1c2nc2ccccn21	14.0	-	-	-	-	-	-	-	-
COC(=O)c1cc2c(c3c4cc(F)ccc4n(S(=O)(=O)c4ccc(C)cc4)c13)C(=O)N(Cc1ccccc1)C2	-	.	.	-	-	-	.	.	.
O=[N+]([O-])c1ccc(O)c(C=Nc2cccc3ncccc23)c1	20.0	-	-	-	-	-	-	-	-
Nc1ccccc1SCC(=O)Nc1ccc(N2CCOCC2)cc1	17.9	-	-	-	-	-	-	-	-
CC(=O)N1CCN(C(=O)c2cc(C)oc2C)CC1	-	.	-	-	-	-	.	.	.
Cc1ccc(N2C(=O)/C(=C/c3ccco3)SC2=S)cc1	18.7	-	-	-	-	-	-	-	-
CC(C)NC[C@@H](O)c1ccc(O)c(O)c1	16	-	-	-	-	-	-	-	21
CCn1cc(C(=O)NCC(OC)OC)c(=O)c2cc(S(=O)(=O)N(C)C3CCCCC3)ccc21	-	.	-	-	-	-	.	.	.
O=C1C=C(Nc2cccc(O)c2)CC(c2ccco2)C1 (stereo not drawn)	14	-	-	-	-	-	-	-	-
CC(C)c1ccc(NC(=O)O[C@H]2CC[C@@]34CCCN3C(=O)CCC[C@H]4[C@H]2C)cc1	-	.	.	-	-	-	.	.	.
O=C(NNC(=O)C1CCCCC1)c1ccc(Br)cc1	15	-	-	-	-	-	-	-	-
CC1(C)CC(=O)C2=C(C1)Oc1ncn(CCCn3ccnc3)c(=N)c1C2c1ccccc1 (stereo not drawn)	88.4	-	-	-	-	-	-	-	-
SMILES	LEDGF integ inh	RBBP9 inhibitor	ABHD5 PLIN5 PPI	MBD2 DNA inh	UHRF1 MBD2 ctr	PRMT1 inh	IN multimer act	TRFRET interf	LEDGF integ conf
Cc1sc2nc(SCC(=O)c3ccc(O)c(O)c3)n(C)c(=O)c2c1C	20	.	.	-	-	-	26	-	46
CC(C)(C)OC(=O)N/N=C/c1cccn1-c1ccc([N+](=O)[O-])cc1	14	-	-	-	-	-	-	-	-
N#CC1=C(N)Oc2cc(N)ccc2C1c1ccc(F)cc1 (stereo not drawn)	23	-	-	-	-	23	-	-	-
COc1ccc(OC)c(/C=N/NC(=O)CCc2ccc(O)c(O)c2)c1	58	-	-	-	-	48	-	-	-
Oc1ccc(NCc2ccccc2OCc2ccccc2)cc1	14	-	-	-	-	-	15	-	24
CC(=O)c1c(C)[nH]c(C(=O)OCC(=O)Nc2cccnc2Cl)c1C	24	.	-	-	-	-	-	-	-
Nc1c(N(C(=O)Nc2ccc(Cl)c(Cl)c2)C2CCCC2)c(=O)[nH]c(=O)n1Cc1ccccc1	13.9	-	-	-	-	-	-	-	-
O=C(NCCCn1ccnc1)c1ccccc1Cl	-	.	-	-	-	-	.	.	.
CC(C)(C)c1nnc(N/N=C/c2ccccc2)n(N)c1=O	-	-	-	-	-	-	.	.	.
COC(=O)[C@]12C[C@H](CC(=O)NCC3CCCCC3)C(=O)N(Cc3cccc4ccccc34)C1=C[C@H](C1CCCC1)O[C@@H]2C	-	.	.	-	-	-	.	.	.
Cc1ccccc1NC(=O)[C@H]1CC(=O)O[C@@H]1c1ccccc1	-	.	.	-	-	-	.	.	.
Cc1c(NC(=O)c2cccc(NC(=O)Cc3ccc(F)cc3)c2)c(=O)n(-c2ccccc2)n1C	18.9	.	-	-	-	-	-	-	-
COC(=O)C[C@H]1C[C@@H]2c3cc(NS(=O)(=O)c4ccc(OC)cc4)ccc3O[C@@H]2[C@H](CO)O1	-	.	-	-	-	-	.	.	.
O=C(CCCn1cc([N+](=O)[O-])cn1)NCc1ccccc1	-	-	-	-	-	-	.	.	.
COc1cccc(=O)c2c(C)n(C)c(C)c12	36	-	-	-	22	-	-	-	-
COC(=O)C1CN(Cc2cn(Cc3ccc(C)cc3)nn2)CCS(=O)(=O)N1Cc1ccc(C)cc1 (stereo not drawn)	-	.	.	-	-	-	.	.	.
